CHRM5 PAM = human M5 muscarinic receptor positive allosteric modulators, primary screen, CHO-K1 cells, Fluo-8 calcium fluorescence; activation, % at 3 µM; hit rate 0.3% among 360,000; CHO-K1 hM5, ACh EC20 PAM; 0% = ACh EC20, 100% = ACh EC100;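 active = activation above the run cutoff, the mean activation of all test compounds plus 3 SD, cut at about 18% in these data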
Target sequence (P08912 whole entry, looked up): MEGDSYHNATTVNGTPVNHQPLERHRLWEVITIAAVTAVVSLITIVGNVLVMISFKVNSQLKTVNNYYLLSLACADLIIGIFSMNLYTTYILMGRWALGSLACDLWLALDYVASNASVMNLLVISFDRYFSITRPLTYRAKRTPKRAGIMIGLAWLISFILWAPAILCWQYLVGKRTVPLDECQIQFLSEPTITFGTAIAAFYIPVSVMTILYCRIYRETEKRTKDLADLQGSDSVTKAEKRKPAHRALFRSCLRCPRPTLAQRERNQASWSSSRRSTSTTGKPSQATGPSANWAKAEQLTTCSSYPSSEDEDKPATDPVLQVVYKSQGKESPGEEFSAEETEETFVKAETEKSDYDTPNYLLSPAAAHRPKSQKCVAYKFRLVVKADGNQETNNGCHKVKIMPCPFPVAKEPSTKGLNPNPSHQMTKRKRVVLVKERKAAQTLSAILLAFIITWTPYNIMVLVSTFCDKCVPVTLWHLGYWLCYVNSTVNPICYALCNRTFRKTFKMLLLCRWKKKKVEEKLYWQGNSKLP
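Probe or stimulus: acetylcholine, EC20 level; Assay system: human M5 receptor in CHO-K1 cells; Schedule: compound preincubation 140 s before EC20 acetylcholine addition; Technique: intracellular calcium via Fluo-8 fluorescence; Dosing: single-point, 3 µM nominal; Read-out basis: percent activation from peak-over-basal fluorescence ratio, scaled EC20-to-EC100 acetylcholine; Repeats: one well per compound, no replicates.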
CHRM4 PAM = human M4 muscarinic receptor positive allosteric modulators, primary screen, CHO-K1 cells, Fluo-8 calcium fluorescence | Muscarinic acetylcholine receptor M4 (Homo sapiens), P08173 | CHO-K1 hM4/Gqi5, ACh EC20; 0% = ACh EC20, 100% = maximal ACh | activation, % at 3 µM | hit rate 0.4% among 360,000;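 active = activation above its plate's cutoff, the mean activation of sample wells plus 3 SD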
M5 antag = human M5 muscarinic receptor antagonists, primary screen, CHO cells, Fluo-8 calcium fluorescence; Muscarinic acetylcholine receptor M5 (Homo sapiens), P08912; CHO-hM5 cells, ACh EC80; inhibition, % at 3 µM; hit rate 0.59% among 360,000; AID 624040, 2012;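 active = inhibition above a per-plate cutoff, the mean of that plate's test compounds plus 3 SD, cut at about 27% in these data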;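 also: 0% = acetylcholine EC80 with DMSO and 100% = DMSO without agonist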
M4 ag = human M4 muscarinic receptor agonists, primary screen, CHO-K1 cells, Fluo-8 calcium fluorescence; CHO-K1 hM4/Gqi5; vehicle 0%, full acetylcholine response 100%; hit rate 0.14% among 360,000; Muscarinic acetylcholine receptor M4 (Homo sapiens), P08173; AID 624127, 2012; activation, % at 3 µM;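 active = activation above the run mean over all test wells plus 3 SD, cut at about 32% in these data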;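 also: peak over basal fluorescence ratio per well then scaled between controls; 0% = DMSO wells and 100% = acetylcholine at EC100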
CHRM4 antagonist = human M4 muscarinic receptor antagonists, primary screen, CHO cells, Fluo-8 calcium fluorescence; CHO-hM4 cells, ACh EC80; AID 624125, 2012; Muscarinic acetylcholine receptor M4 (Homo sapiens), P08173; hit rate 0.73% among 360,000; inhibition, % at 3 µM;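 active = inhibition above its plate's cutoff, the mean inhibition of sample wells plus 3 SD, cut at about 27% in these data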;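 also: 0% = acetylcholine EC80 with DMSO and 100% = DMSO without agonist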
M5 ag = human M5 muscarinic receptor agonists, primary screen, CHO-K1 cells, Fluo-8 calcium fluorescence; Muscarinic acetylcholine receptor M5 (Homo sapiens), P08912; CHO-K1 hM5 cells; 0% DMSO wells, 100% maximal acetylcholine response; activation, % at 3 µM; hit rate 0.19% among 360,000; AID 624037, 2012;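 active = activation above the run's mean over test compounds plus 3 SD, cut at about 23% in these data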;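 also: signal is peak over basal fluorescence ratio across the kinetic read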
* hit, by the source's call. A selection: hits, their analogues and other compounds. The true share with any hit is near 1.8%.

SMILES | CHRM5 PAM | CHRM4 PAM | M5 antag | M4 ag | CHRM4 antagonist | M5 ag
COc1ccc(OC)c(NC(=O)CSc2nnc3ccc(-c4ccncc4)nn23)c1 | 2 | -19 | 5 | 2 | -7 | -14
Cc1cccc(C(=O)NCCc2ccccc2)c1 | -4 | -6 | 4 | 2 | 5 | -4
Brc1ccc(-c2c[n+]3c(n2-c2ccccc2)SCC3)cc1 | 2 | -16 | 6 | 0 | 54* | -18
Cc1csc(-c2nc3ccccc3n2C(C)c2nc3ccccc3[nH]2)c1 (centres undefined) | 4 | 1 | -10 | 4 | -2 | 9
CC1(C)OC(=O)CC1C(=O)NCc1ccccc1 (centres undefined) | 25* | 0 | 7 | 1 | -7 | -4
CCOC(=O)c1[nH]cnc1C(=O)N1CCN(C(=O)OC(C)(C)C)CC1 | 9 | 24* | -10 | 1 | -9 | -3
Cc1ccc(S(=O)(=O)N/N=C/c2ccc(OC3CSC3)cc2)cc1 | -1 | 4 | 15 | 42* | 20 | 38*
O=C(COc1ccccc1)N1c2ccccc2Sc2ccccc21 | -5 | -26 | 1 | -2 | 5 | -4
Cc1ccc(NC(=O)CSCC(=O)OC(C)C(=O)Nc2ccccc2C)cc1 (centres undefined) | -15 | -5 | 4 | 10 | 4 | 5
Cc1c(Cl)cccc1NC(=S)N(CCCN1CCOCC1)Cc1cccs1 | -17 | -39 | 3 | 2 | 56* | -5
CN1CCC(C(=O)C(=O)O)C1=O (centres undefined) | 8 | 11 | -7 | 1 | -5 | 8
CCn1c(SCC(=O)Nc2ccccc2)nc2c1c(=O)n(C)c(=O)n2C | 18* | -4 | 1 | 2 | 7 | 2
CC(=O)Nc1cccc2ccc(O)cc12 | 3 | 16* | 5 | 0 | -11 | -2
COc1ccc(C(=O)/C=C2/C(=O)Nc3ccccc32)cc1 | 11 | -10 | 8 | 8 | 4 | 12
CCN1CCN(CC(=O)Nc2ccc3c(c2)OCCO3)C(=O)C1=O | -4 | 31* | -4 | 0 | -12 | 1
CCN(CCCNC(=O)C1CCN(S(=O)(=O)c2cnc[nH]2)CC1)c1cccc(C)c1 | 42* | 4 | 0 | 0 | -9 | 4
O=C(c1ccccc1)c1ccc(C(=O)N2CCCC(C(F)(F)F)C2)cc1 (centres undefined) | -7 | 2 | 6 | 4 | -1 | 1
O=C(NCC(c1ccco1)N1CCCC1)c1ccc(S(=O)(=O)Nc2ccc(F)cc2)cc1 (centres undefined) | -14 | -6 | 8 | 11 | 6 | -2
COc1ccc(S(=O)(=O)N2CCN(C(=O)C3COc4ccccc4O3)CC2)cc1 (centres undefined) | -15 | -15 | 14 | 8 | 32* | 2
COc1ccccc1OCc1ccc(C(=O)N2CCOCC2)o1 | -3 | 3 | 0 | 1 | -26 | -1
Cc1cc(C(=O)N/N=C/c2c(C)[nH]n(-c3ccccc3)c2=O)n[nH]1 | 19* | 7 | -15 | 0 | -2 | -4
O=C(c1cccs1)N1CCN(C23CC4CC(CC(C4)C2)C3)CC1 | -6 | -17 | -14 | 2 | 40* | -7
CC(C)(OC(=O)c1cccs1)c1cc2ccccc2c(=O)o1 | -9 | 6 | 5 | 1 | -13 | -2
COc1cccc(C(=O)NCCSCc2ccccc2Cl)c1 | 18* | -5 | -7 | 2 | -9 | -6
Cc1cc(C)c2c(N)c(C(=O)c3ccc(Cl)cc3)sc2n1 | -6 | 28* | 6 | 11 | -2 | 0
SMILES | CHRM5 PAM | CHRM4 PAM | M5 antag | M4 ag | CHRM4 antagonist | M5 ag
CC(=O)Nc1nc(-c2ccc([N+](=O)[O-])cc2)cs1 | -6 | 1 | -10 | 1 | -5 | -1
CN(C)c1ccc(/C=C/C(=O)c2cccc(Br)c2)cc1 | -24 | -18 | 57* | 349* | 63* | 78*
CN(CC(=O)Nc1ccc(F)cc1)C(=O)COC(=O)CCN1C(=O)C2CC=CCC2C1=O (centres undefined) | -2 | 4 | 10 | 1 | -4 | -3
Cc1ccc(C)c(NC(=O)CN(C)C(=O)C2COc3ccccc3O2)c1 (centres undefined) | 0 | 11 | -1 | 1 | -9 | 2
COc1ccccc1CNC(=O)C1Cc2cc(S(=O)(=O)N3CCCCC3)ccc2N1C(C)=O (centres undefined) | 5 | -5 | -11 | 2 | -8 | -3
CC(C)(C)c1ccc(Cn2nc(CC(=O)O)c3ccccc3c2=O)cc1 | 21* | 12 | -22 | 0 | -6 | 3
CCOc1ccc(N(CC(=O)NC2CCCCC2)C(=O)CNC(=O)c2cccs2)cc1 | 5 | 2 | 4 | 3 | -3 | 1
CCC1=NN(C(=O)c2ccc(C)cc2)C(O)(c2ccc(Br)cc2)C1 (centres undefined) | 0 | 4 | -2 | -1 | 0 | -2
CC(=O)c1cccc(NC(=O)Nc2ccc3c(c2)N(C)C(=O)CS3)c1 | -16 | -24 | 30* | 26 | 22 | 8
CN(c1ccccc1)S(=O)(=O)c1ccc(NC(=O)c2ccccc2)cc1 | -10 | -8 | 9 | 4 | 5 | -2
CCCCn1c(N)c(N(CCC(C)C)C(=O)CSc2nc3ccccc3n2C)c(=O)[nH]c1=O | 21* | 6 | -5 | 1 | 1 | -3
O=[N+]([O-])c1ccc(Sc2cccc[n+]2[O-])c2nonc12 | -14 | -42 | 41* | 6 | 64* | 17
O=C(COC(=O)C1CC2C=CC1C2)Nc1cccc(S(=O)(=O)N2CCCCC2)c1 (centres undefined) | -16 | -15 | 13 | 17 | 3 | 5
OCCN1CCN(CCCN2c3ccccc3Sc3ccc(C(F)(F)F)cc32)CC1 | -4 | -6 | -3 | 6 | -3 | -1
COc1cc(C2C=C(C34CC5CC(CC(C5)C3)C4)NC(=S)N2)cc(OC)c1OC (centres undefined) | -14 | -12 | 7 | -2 | 19 | -7

Screens as filed in PubChem.
